Results reported in ChEMBL document CHEMBL2375313, “Synthesis, in vitro antitumor evaluation and DNA-binding study of novel tetrahydroquinolines and some derived tricyclic and tetracyclic ring systems” (Eur J Med Chem, 2013).

Assays:
Type in all cases: functional
NCI-H23 = assay: Cytotoxicity against human NCI-H23 cells assessed as growth inhibition at 10 uM after 48 hrs by sulphorhodamine B assay; conditions: NCI-H23, 48 h, read-out: GI
Procedure, shortened: (§1)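 NCI-60 one-dose screen per the NCI Drug Evaluation Branch protocol. Cells given a single 10 µM concentration with 48 h continuous exposure. Growth estimated by sulphorhodamine B protein assay. Result expressed as percentage growth inhibition relative to untreated growth.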

UACC-62 = assay: Cytotoxicity against human UACC62 cells assessed as growth inhibition at 10 uM after 48 hrs by sulphorhodamine B assay; conditions: UACC-62, 48 h, read-out: GI; procedure, shortened: as §1
NCI/ADR-RES = assay: Cytotoxicity against human NCI/ADR-RES cells assessed as growth inhibition at 10 uM after 48 hrs by sulphorhodamine B assay; conditions: read-out: GI; procedure, shortened: as §1
LOX IMVI = assay: Cytotoxicity against human LOXIMVI cells assessed as growth inhibition at 10 uM after 48 hrs by sulphorhodamine B assay; conditions: read-out: GI; procedure, shortened: as §1
SK-OV-3 = assay: Cytotoxicity against human SKOV3 cells assessed as growth inhibition at 10 uM after 48 hrs by sulphorhodamine B assay; conditions: SK-OV-3, 48 h, read-out: GI; procedure, shortened: as §1
NCI-H522 = assay: Cytotoxicity against human NCI-H522 cells assessed as growth inhibition at 10 uM after 48 hrs by sulphorhodamine B assay; conditions: NCI-H522, 48 h, read-out: GI; procedure, shortened: as §1
SNB-19 = assay: Cytotoxicity against human SNB19 cells assessed as growth inhibition at 10 uM after 48 hrs by sulphorhodamine B assay; conditions: SNB-19, 48 h, read-out: GI; procedure, shortened: as §1
SF-268 = assay: Cytotoxicity against human SF268 cells assessed as growth inhibition at 10 uM after 48 hrs by sulphorhodamine B assay; conditions: SF-268, 48 h, read-out: GI; procedure, shortened: as §1
HCT-116 = assay: Cytotoxicity against human HCT116 cells assessed as growth inhibition at 10 uM after 48 hrs by sulphorhodamine B assay; conditions: HCT-116, 48 h, read-out: GI; procedure, shortened: as §1
SK-MEL-5 = assay: Cytotoxicity against human SK-MEL-5 cells assessed as growth inhibition at 10 uM after 48 hrs by sulphorhodamine B assay; conditions: SK-MEL-5, 48 h, read-out: GI; procedure, shortened: as §1
ACHN = assay: Cytotoxicity against human ACHN cells assessed as growth inhibition at 10 uM after 48 hrs by sulphorhodamine B assay; conditions: read-out: GI; procedure, shortened: as §1
SK-MEL-2 = assay: Cytotoxicity against human SK-MEL-2 cells assessed as growth inhibition at 10 uM after 48 hrs by sulphorhodamine B assay; conditions: SK-MEL-2, 48 h, read-out: GI; procedure, shortened: as §1
RPMI-8226 = assay: Cytotoxicity against human RPMI8226 cells assessed as growth inhibition at 10 uM after 48 hrs by sulphorhodamine B assay; conditions: RPMI-8226, 48 h, read-out: GI; procedure, shortened: as §1
MOLT-4 = assay: Cytotoxicity against human MOLT4 cells assessed as growth inhibition at 10 uM after 48 hrs by sulphorhodamine B assay; conditions: MOLT-4, 48 h, read-out: GI; procedure, shortened: as §1
DU-145 = assay: Cytotoxicity against human DU145 cells assessed as growth inhibition at 10 uM after 48 hrs by sulphorhodamine B assay; conditions: DU-145, 48 h, read-out: GI; procedure, shortened: as §1
SNB-75 = assay: Cytotoxicity against human SNB75 cells assessed as growth inhibition at 10 uM after 48 hrs by sulphorhodamine B assay; conditions: SNB-75, 48 h, read-out: GI; procedure, shortened: as §1
OVCAR-5 = assay: Cytotoxicity against human OVCAR5 cells assessed as growth inhibition at 10 uM after 48 hrs by sulphorhodamine B assay; conditions: OVCAR-5, 48 h, read-out: GI; procedure, shortened: as §1
HCT-15 = assay: Cytotoxicity against human HCT15 cells assessed as growth inhibition at 10 uM after 48 hrs by sulphorhodamine B assay; conditions: HCT-15, 48 h, read-out: GI; procedure, shortened: as §1
CAKI-1 = assay: Cytotoxicity against human Caki1 cells assessed as growth inhibition at 10 uM after 48 hrs by sulphorhodamine B assay; conditions: CAKI-1, 48 h, read-out: GI; procedure, shortened: as §1
SR = assay: Cytotoxicity against human SR cells assessed as growth inhibition at 10 uM after 48 hrs by sulphorhodamine B assay; conditions: read-out: GI; procedure, shortened: as §1
SF-295 = assay: Cytotoxicity against human SF295 cells assessed as growth inhibition at 10 uM after 48 hrs by sulphorhodamine B assay; conditions: SF-295, 48 h, read-out: GI; procedure, shortened: as §1
A549 = assay: Cytotoxicity against human A549 cells assessed as growth inhibition at 10 uM after 48 hrs by sulphorhodamine B assay; conditions: A549, 48 h, read-out: GI; procedure, shortened: as §1
U-251 = assay: Cytotoxicity against human U251 cells assessed as growth inhibition at 10 uM after 48 hrs by sulphorhodamine B assay; conditions: U-251, 48 h, read-out: GI; procedure, shortened: as §1
MDA-MB-435 = assay: Cytotoxicity against human MDA-MB-435 cells assessed as growth inhibition at 10 uM after 48 hrs by sulphorhodamine B assay; conditions: MDA-MB-435, 48 h, read-out: GI; procedure, shortened: as §1
HT-29 = assay: Cytotoxicity against human HT-29 cells assessed as growth inhibition at 10 uM after 48 hrs by sulphorhodamine B assay; conditions: HT-29, 48 h, read-out: GI; procedure, shortened: as §1
HOP-92 = assay: Cytotoxicity against human HOP92 cells assessed as growth inhibition at 10 uM after 48 hrs by sulphorhodamine B assay; conditions: HOP-92, 48 h, read-out: GI; procedure, shortened: as §1
HL-60(TB) = assay: Cytotoxicity against human HL-60(TB) cells assessed as growth inhibition at 10 uM after 48 hrs by sulphorhodamine B assay; conditions: HL-60, 48 h, read-out: GI
Procedure, shortened: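 NCI-60 one-dose primary screen run to the Drug Evaluation Branch protocol. Cells are exposed to a single 10 µM concentration for 48 h continuously, and growth is read by SRB protein assay. Data are reported as percent growth of treated cells, expressed as % growth inhibition.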

PC-3 = assay: Cytotoxicity against human PC3 cells assessed as growth inhibition at 10 uM after 48 hrs by sulphorhodamine B assay; conditions: PC-3, 48 h, read-out: GI; procedure, shortened: as §1
RXF 393 = assay: Cytotoxicity against human RXF393 cells assessed as growth inhibition at 10 uM after 48 hrs by sulphorhodamine B assay; conditions: RXF 393, 48 h, read-out: GI; procedure, shortened: as §1
OVCAR-4 = assay: Cytotoxicity against human OVCAR4 cells assessed as growth inhibition at 10 uM after 48 hrs by sulphorhodamine B assay; conditions: OVCAR-4, 48 h, read-out: GI; procedure, shortened: as §1
A498 = assay: Cytotoxicity against human A498 cells assessed as growth inhibition at 10 uM after 48 hrs by sulphorhodamine B assay; conditions: A498, 48 h, read-out: GI; procedure, shortened: as §1
M14 = assay: Cytotoxicity against human M14 cells assessed as growth inhibition at 10 uM after 48 hrs by sulphorhodamine B assay; conditions: M14, 48 h, read-out: GI; procedure, shortened: as §1
[1] = Cytotoxicity against human EKVX cells assessed as growth inhibition at 10 uM after 48 hrs by sulphorhodamine B assay; conditions: read-out: GI; procedure, shortened: as §1
MCF7 = assay: Cytotoxicity against human MCF7 cells assessed as growth inhibition at 10 uM after 48 hrs by sulphorhodamine B assay; conditions: MCF7, 48 h, read-out: GI; procedure, shortened: as §1
UO-31 = assay: Cytotoxicity against human UO31 cells assessed as growth inhibition at 10 uM after 48 hrs by sulphorhodamine B assay; conditions: UO-31, 48 h, read-out: GI; procedure, shortened: as §1
K562 = assay: Cytotoxicity against human K562 cells assessed as growth inhibition at 10 uM after 48 hrs by sulphorhodamine B assay; conditions: K562, 48 h, read-out: GI; procedure, shortened: as §1
MDA-MB-468 = assay: Cytotoxicity against human MDA-MB-468 cells assessed as growth inhibition at 10 uM after 48 hrs by sulphorhodamine B assay; conditions: MDA-MB-468, 48 h, read-out: GI; procedure, shortened: as §1
CCRF-CEM = assay: Cytotoxicity against human CCRF-CEM cells assessed as growth inhibition at 10 uM after 48 hrs by sulphorhodamine B assay; conditions: read-out: GI; procedure, shortened: as §1
IGROV-1 = assay: Cytotoxicity against human IGROV1 cells assessed as growth inhibition at 10 uM after 48 hrs by sulphorhodamine B assay; conditions: IGROV-1, 48 h, read-out: GI; procedure, shortened: as §1
Hs-578T = assay: Cytotoxicity against human Hs578T cells assessed as growth inhibition at 10 uM after 48 hrs by sulphorhodamine B assay; conditions: read-out: GI; procedure, shortened: as §1
T47D = assay: Cytotoxicity against human T47D cells assessed as growth inhibition at 10 uM after 48 hrs by sulphorhodamine B assay; conditions: read-out: GI; procedure, shortened: as §1

Which inhibition of growth at 10 µM (NCI-H23) does the source give for `CC1CCCc2c1nc1[nH]c(=O)nc(N)c1c2-c1ccc(Cl)cc1` (stereo unspecified) here?
Its inhibition of growth at 10 µM is 10%.

And the inhibition of growth at 10 µM (UACC-62)?
Its inhibition of growth at 10 µM is 25.4%.

What about the inhibition of growth at 10 µM (NCI/ADR-RES) of the same molecule?
The inhibition of growth at 10 µM was under 10%.

And the inhibition of growth at 10 µM (LOX IMVI)?
Its inhibition of growth at 10 µM is under 10%.

And the inhibition of growth at 10 µM (SK-OV-3)?
Its inhibition of growth at 10 µM is under 10%.

And the inhibition of growth at 10 µM (NCI-H522)?
The inhibition of growth at 10 µM was 12.9%.

And the inhibition of growth at 10 µM (SNB-19)?
Its inhibition of growth at 10 µM is 16.6%.

What about the inhibition of growth at 10 µM (SF-268) of the same molecule?
The inhibition of growth at 10 µM was under 10%.

What about the inhibition of growth at 10 µM (HCT-116) of the same molecule?
Its inhibition of growth at 10 µM is 14%.

What about the inhibition of growth at 10 µM (SK-MEL-5) of the same molecule?
The inhibition of growth at 10 µM was under 10%.

What about the inhibition of growth at 10 µM (ACHN) of the same molecule?
Its inhibition of growth at 10 µM is under 10%.

And the inhibition of growth at 10 µM (SK-MEL-2)?
Its inhibition of growth at 10 µM is under 10%.

And the inhibition of growth at 10 µM (RPMI-8226)?
Its inhibition of growth at 10 µM is 23%.

What about the inhibition of growth at 10 µM (MOLT-4) of the same molecule?
Its inhibition of growth at 10 µM is under 10%.

What about the inhibition of growth at 10 µM (DU-145) of the same molecule?
The inhibition of growth at 10 µM was 14%.

And the inhibition of growth at 10 µM (SNB-75)?
The inhibition of growth at 10 µM was 11%.

What about the inhibition of growth at 10 µM (OVCAR-5) of the same molecule?
The inhibition of growth at 10 µM was under 10%.

And the inhibition of growth at 10 µM (HCT-15)?
Its inhibition of growth at 10 µM is 10%.

What about the inhibition of growth at 10 µM (CAKI-1) of the same molecule?
Its inhibition of growth at 10 µM is under 10%.

What about the inhibition of growth at 10 µM (SR) of the same molecule?
Its inhibition of growth at 10 µM is under 10%.

What about the inhibition of growth at 10 µM (SF-295) of the same molecule?
Its inhibition of growth at 10 µM is under 10%.

And the inhibition of growth at 10 µM (A549)?
The inhibition of growth at 10 µM was 11.5%.

And the inhibition of growth at 10 µM (U-251)?
Its inhibition of growth at 10 µM is 10.2%.

What about the inhibition of growth at 10 µM (MDA-MB-435) of the same molecule?
The inhibition of growth at 10 µM was under 10%.

And the inhibition of growth at 10 µM (HT-29)?
Its inhibition of growth at 10 µM is under 10%.

And the inhibition of growth at 10 µM (HOP-92)?
The inhibition of growth at 10 µM was 27.7%.

What about the inhibition of growth at 10 µM (HL-60(TB)) of the same molecule?
Its inhibition of growth at 10 µM is 24.6%.

What about the inhibition of growth at 10 µM (PC-3) of the same molecule?
The inhibition of growth at 10 µM was 12.7%.

And the inhibition of growth at 10 µM (RXF 393)?
The inhibition of growth at 10 µM was under 10%.

What about the inhibition of growth at 10 µM (OVCAR-4) of the same molecule?
The inhibition of growth at 10 µM was 13.6%.

And the inhibition of growth at 10 µM (A498)?
Its inhibition of growth at 10 µM is under 10%.

And the inhibition of growth at 10 µM (M14)?
Its inhibition of growth at 10 µM is under 10%.

And the inhibition of growth at 10 µM [1]?
The inhibition of growth at 10 µM was under 10%.

What about the inhibition of growth at 10 µM (MCF7) of the same molecule?
Its inhibition of growth at 10 µM is under 10%.

What about the inhibition of growth at 10 µM (UO-31) of the same molecule?
Its inhibition of growth at 10 µM is 10%.

What about the inhibition of growth at 10 µM (K562) of the same molecule?
Its inhibition of growth at 10 µM is 36.4%.

What about the inhibition of growth at 10 µM (MDA-MB-468) of the same molecule?
The inhibition of growth at 10 µM was 10%.

What about the inhibition of growth at 10 µM (CCRF-CEM) of the same molecule?
The inhibition of growth at 10 µM was under 10%.

What about the inhibition of growth at 10 µM (IGROV-1) of the same molecule?
The inhibition of growth at 10 µM was under 10%.

And the inhibition of growth at 10 µM (Hs-578T)?
Its inhibition of growth at 10 µM is 19.4%.

And the inhibition of growth at 10 µM (T47D)?
Its inhibition of growth at 10 µM is 29.5%.
